Molecules are shown by their SMILES. Active and inactive are the calls of the source. No cut-off for these calls is given here. Where only a bound is given, the exact number is not on record here.

Broadly, the ED50 is the dose that gives a 50% effect, or the effect in half of the subjects. A low value points to greater potency. The term TD50 denotes the 50% point of the dose-response relation for the toxic effect studied. A lower TD50 goes with greater toxicity.

The test system of data set [1] is Mus musculus. The data set is described as follows: Anticonvulsant activity against maximal electroshock-induced seizures in mouse model at 300 mg/kg, ip after 4 hrs. Type of data set: functional, organism-based. Also on record: dose 300 mg/kg. An outline of the steps: (§1)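 Mice dosed intraperitoneally at 300 mg/kg, in a dosing volume of 0.01 mL per gram body weight. Seizure protection was scored at the stated time after dosing. Activity is expressed as the number of animals protected over the number tested.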
In general terms: Protection in the maximal electroshock model is a classic sign of anticonvulsant action.

For data set [2], the system named is Mus musculus. The data set is described as follows: Anticonvulsant activity against scMet-induced seizures in mouse model at 300 mg/kg, ip after 0.5 hrs. Also on record: dose 300 mg/kg. In kind it is functional, organism-based. The method, boiled down:
as §1

Data set [3] has as its system Mus musculus. Briefly: Anticonvulsant activity against scMet-induced seizures in mouse model at 300 mg/kg, ip after 4 hrs. In kind it is functional, organism-based. The arrangement: dose 300 mg/kg. The method, boiled down:
as §1

The test system of data set [4] is Mus musculus. The data set is described as follows: Anticonvulsant activity against maximal electroshock-induced seizures in mouse model at 300 mg/kg, ip after 0.5 hrs. Type of data set: functional, organism-based. The arrangement: dose 300 mg/kg. The method, boiled down:
as §1

The species named for data set [5] is Mus musculus. Briefly: Anticonvulsant activity against maximal electroshock-induced seizures in mouse model. In kind it is functional. An outline of the steps: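 Compounds given ip to mice at 100 or 300 mg/kg, dosed at 0.01 mL per gram body weight. Maximal electroshock seizures were tested at 0.5, 2 and 4 h after dosing. Activity is reported as animals protected over animals tested, with neurotoxicity scored alongside.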

Data set [6] in a line: Toxicity in orally dosed rat by rotarod test. In kind it is organism-based. The settings on record: in vivo, po. An outline of the steps: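 Rats dosed orally in a volume of 0.04 mL per 10 g body weight. Dose was varied until four points were established between the level causing no minimal motor impairment in any animal and the level at which all animals were impaired. TD50 was derived with 95% confidence intervals by probit analysis.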
A general note: The rotarod test checks motor coordination on a turning rod.

The test system of data set [7] is Rattus norvegicus. Briefly: Anticonvulsant activity against scMet-induced seizures in orally dosed rat model. The settings on record: po. Type of data set: functional. An outline of the steps:
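Rats dosed orally in a volume of 0.04 mL per 10 g body weight. ED50 was determined with 95% confidence intervals by probit analysis.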

Data set [8] relates to Rattus norvegicus. The data set is described as follows: Anticonvulsant activity against maximal electroshock-induced seizures in orally dosed rat model. In kind it is functional. The settings on record: po.
The test system of data set [9] is Mus musculus. Briefly: Anticonvulsant activity against maximal electroshock-induced seizures in mouse model at 300 mg/kg, ip after 2 hrs. In kind it is functional, organism-based. Also on record: dose 300 mg/kg. An outline of the steps:
as §1

For data set [10], the system named is Mus musculus. The data set is described as follows: Anticonvulsant activity against scMet-induced seizures in mouse model at 100 mg/kg. Type of data set: functional.
For data set [11], the species on record is Rattus norvegicus. Briefly: Protective index, ratio of TD50 for rat by rotarod test to ED50 for rat by MES test. Type of data set: functional. An outline of the steps: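 PI was calculated as TD50/ED50 from oral dosing in rats. Both values were derived by probit analysis.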

In the case of `CC1(C)C(C(=O)NCCc2ccccc2)C1(C)C`, the result in [1], in data set [3] and in [4] was inactive. Besides, in data set [2], the result was Active.

With `CC(CNC(=O)C1C(C)(C)C1(C)C)c1ccccc1` (stereo unspecified), the outcome in [1], in [2], in data set [3] and in data set [4] was inactive.

In the case of `CC1(C)C(C(=O)NC(=O)Nc2ccccc2)C1(C)C`, the result in data set [1], in [2], in data set [3] and in [4] was inactive.

For `CC1(C)C(C(=O)Nc2ccccc2)C1(C)C`, the outcome in data set [1], in [2], in data set [3] and in data set [4] was inactive.

Regarding `CC(=O)c1ccc(NC(=O)C2C(C)(C)C2(C)C)cc1`, in data set [1], the result was Active. Further, the outcome in data set [2], in [3] and in data set [4] was inactive.

As to `CC1(C)C(C(=O)Nc2cc(Cl)c(S(N)(=O)=O)cc2S(N)(=O)=O)C1(C)C`, the result in [1], in [2], in data set [3] and in data set [4] was inactive.

On to `CCCC(CCC)C(=O)NCc1ccc(S(N)(=O)=O)cc1`, for which the ED50 in [5] was 16 mg/kg.

For `Cc1cccc(C)c1OCC(C)NC(=O)C1C(C)(C)C1(C)C` (stereo unspecified), the result in [1], in [2], in data set [3] and in data set [4] was inactive.

Turning to `CC1(C)C(C(=O)NCc2ccc(S(N)(=O)=O)cc2)C1(C)C`, the result in data set [2], in data set [3] and in data set [4] was inactive.

Regarding `CC1(C)C(C(=O)NCc2ccccc2)C1(C)C`, the result in [1] and in data set [3] was inactive. For the same compound, the result in data set [2] and in data set [4] was Active.

`CC1(C)C(C(=O)NCc2ccc(F)cc2)C1(C)C`: the result in [1], in data set [2], in [3] and in data set [4] was inactive.

Consider `CC1(C)C(C(=O)Nc2ccc(S(N)(=O)=O)cc2)C1(C)C`, for which the TD50 in [6] is greater than 500 mg/kg. In addition, the ED50 in data set [7] is greater than 100 mg/kg; in data set [8], 26 mg/kg. In [9], the outcome was Active. Besides, the result in data set [2], in data set [3] and in data set [4] was inactive.

On to `CCCC(CCC)C(=O)NCc1ccccc1` [VALPROYLBENZYLAMIDE], for which, in data set [10], the Activity was found to be 50%.

Compound `NS(=O)(=O)Cc1noc2ccccc12` [ZONISAMIDE] returned a TD50 in data set [6] of 192 mg/kg. In addition, the ED50 in [7] was greater than 300 mg/kg; in data set [8], 21 mg/kg.

For `CC1(C)C(C(=O)NCCCc2ccccc2)C1(C)C`, the outcome in data set [1], in [2], in data set [3] and in data set [4] was inactive.

Consider `CC1(C)C(C(=O)NC(N)=O)C1(C)C` [2,2,3,3-TETRAMETHYLCYCLOPROPANECARBONYLUREA], for which, in data set [8], the ED50 was 29 mg/kg.

As for `CC(NC(=O)C1C(C)(C)C1(C)C)c1ccccc1` (stereo unspecified), the outcome in data set [1], in data set [2], in data set [3] and in data set [4] was inactive.

On to `CC1(C)C(C(=O)NCCc2c[nH]c3ccccc23)C1(C)C`, for which the outcome in data set [1], in [2], in [3] and in data set [4] was inactive.

For `CCCC(CCC)C(=O)O` [VALPROIC ACID], the 50% effect level in data set [7] (ED50) was put at a dose of 646 mg/kg.

In the case of `CONC(=O)C1C(C)(C)C1(C)C`, the ED50 in data set [7] was determined as 35 mg/kg. The PI in data set [11] stood at 10.

With `CC1(C)C(C(=O)NCc2ccccc2Cl)C1(C)C`, the result in data set [1], in data set [2], in data set [3] and in data set [4] was inactive.

In the case of `CC(C(O)c1ccccc1)N(C)C(=O)C1C(C)(C)C1(C)C` (stereo unspecified), the result in data set [1], in data set [2], in data set [3] and in [4] was inactive.

Turning to `Cc1cccc(C)c1OCC(C)N` (stereo unspecified) [MEXILETINE], the ED50 in data set [5] came to 10 mg/kg.

The values above are taken from ChEMBL document CHEMBL1150374, “Synthesis and anticonvulsant activity of aromatic tetramethylcyclopropanecarboxamide derivatives” (Bioorg Med Chem, 2008).
